Results from PMC10350030 (bioRxiv, 2023).
Entries after “also recorded” stand apart in the source; their conditions may differ. Each block holds one molecule with its values, some of them ahead of it.

What was measured:
[1] = target: FAM-Aβ42 (Homo sapiens, UniProt P05067); assay type: biochemical; conditions: for enhancement of CP-induced degradation of FAM-Aβ42 by anti-oxidants: compared with CP only group
[2] = Fluorescence spectra of FAM-Aβ42 during incubation in PBS; assay type: physicochemical; conditions: PBS buffer, 0 to 60 minutes, peptide alone
[3] = system: mature iPS neurons; test: Toxicity study with iPS neuronal cells; assay type: cell-based; conditions: 24 hours, Tuj-1 staining; for neuritic continuity of neurons treated with Aβ oligomers: Aβ Oligomer (20 μM)
How it was run: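 Neurons came from iPS cells differentiated from blood stem cells and were used as mature cultures 12 days after seeding. They were treated with Aβ oligomers (20 µM), with or without test compound. Neuronal morphology and neurite continuity were assessed by immunocytochemistry for Tuj-1, a neuronal class III β-tubulin marker.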

[4] = system: SH-SY5Y cells; test: ApopTag fluorescein in situ apoptosis detection assay with Aβ42 oligomers; assay type: cell-based; conditions: Aβ oligomer (20 μM) and AO (2 μM), 24 hours, compared to the control group
[5] = system: hippocampal CA1 area from mouse brain slides; test: Extracellular fEPSP recording in hippocampal CA1 of brain slices; conditions: 1 hour
How it was run: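 In hippocampal slices, the Schaffer collateral pathway was stimulated once every 15 s with 0.1 ms current pulses. Field potentials were recorded extracellularly in the CA1 stratum radiatum. fEPSP was measured as the negative deflection of the voltage trace from baseline. Maximal amplitude was summarised for four groups: control, Aβ (1 µM), test compound (0.1 µM), and Aβ plus test compound.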

Sequence of FAM-Aβ42 (P05067 672-713): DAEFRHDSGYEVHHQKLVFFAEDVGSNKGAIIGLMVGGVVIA

effect of EDTA on Cu/Vc-induced degradation of FAM-Aβ42 ([1]; Cu(II)/EDTA/Vc (1:10:20), control experiment): inhibited the degradation
Molecule: O=C(O)CN(CCN(CC(=O)O)CC(=O)O)CC(=O)O [EDTA]

Molecule: Oc1ccc(/C=C/c2cc(O)cc(O)c2)cc1 [resveratrol]
enhancement of CP-induced degradation of FAM-Aβ42 by anti-oxidants [1]: neither of these anti-oxidants could enhance the degradation

degradation enhancement by Vc when incubated with AO ([1]; AO/Vc versus AO): no significant degradation enhancement
Molecule: O=C1O[C@H]([C@@H](O)CO)C(O)=C1O [Vc, Vitamin C]

Molecule: vitamin E
enhancement of CP-induced degradation of FAM-Aβ42 by anti-oxidants [1]: neither of these anti-oxidants could enhance the degradation

Molecule: NC[C@H](O)c1ccc(O)c(O)c1 [norepinephrine]
enhancement of CP-induced degradation of FAM-Aβ42 by anti-oxidants [1]: neither of these anti-oxidants could enhance the degradation

Molecule: NCCc1ccc(O)c(O)c1 [dopamine]
enhancement of CP-induced degradation of FAM-Aβ42 by anti-oxidants [1]: neither of these anti-oxidants could enhance the degradation

Molecule: FAM-Aβ42: a fluorescent dye conjugated Aβ [reference compound]
fluorescence intensity of FAM-Aβ42 during incubation (aggregation-induced fluorescence quenching) [2]: gradually decreasing

AO-mediated cleavage of FAM-Aβ42 under N2 ([1]; N2 gas bubbled into the incubation buffer before incubation): considerably reduced
cleavage of FAM-Aβ42 ([1]; after 4 hours of incubation with AO): more than 50%
Molecule: ascorbate oxidase [AO]
neuritic continuity of neurons treated with Aβ oligomers mixed with AO ([3]; Aβ Oligomer (20 μM) and AO (2 μM)): no apparent broken segments; also recorded: normal length neurites
level of cell apoptosis [4]: significantly reduced
change of fEPSP magnitude by AO alone ([5]; AO alone (0.1 µM)): did not cause significant changes
maximal fEPSP amplitude, Ab-AO group ([5]; slices incubated with 1 µM Ab and 0.1 µM AO, mean ± SE): 3.61± 0.49 mV

Molecule: COc1cc(/C=C/C(=O)CC(=O)/C=C/c2ccc(O)c(OC)c2)ccc1O [curcumin]
enhancement of CP-induced degradation of FAM-Aβ42 by anti-oxidants [1]: neither of these anti-oxidants could enhance the degradation

Molecule: Aβ oligomers: Aβ42 oligomers prepared from Aβ42 peptide in F12 media at 4°C for 24 hours [reference compound]
neuritic continuity of neurons treated with Aβ oligomers [3]: apparent broken neuritic segments
neuritic continuity of neurons treated with Aβ oligomers ([3]; listed as Aβ Oligomer): loss of neuritic continuity
